Experimental data from ChEMBL document CHEMBL4004807 (J Med Chem, 2017).

Columns and labels:
Plasma [1] = assay: Drug metabolism in po dosed rat plasma assessed as ralinepag formation; assay type: ADME, organism-based; conditions: in vivo
[2] = Drug level in bile-duct cannulated rat bile treated with 2-(((1r,4r)-4-(((4-chlorophenyl)(phenyl)carbamoyloxy)methyl)cyclohexyl)methoxy)acetic acid; assay type: ADME; conditions: in vivo
Plasma [3] = assay: Drug level in bile-duct cannulated rat plasma treated with 2-(((1r,4r)-4-(((4-chlorophenyl)(phenyl)carbamoyloxy)methyl)cyclohexyl)methoxy)acetic acid; assay type: ADME, cell-free
[4] = Drug degradation in simulated gastric fluid after 3 hrs
Summary of the method: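 Incubated in simulated gastric fluid at room temperature for 3 h; conversion to parent monitored.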

- Drug metabolism (Plasma [1]): Metabolite_Detected
- Drug metabolism [2]: Metabolite_Detected
- Drug metabolism (Plasma [3]): Metabolite_Detected
SMILES: O=C(COC[C@H]1CC[C@H](COC(=O)N(c2ccccc2)c2ccc(Cl)cc2)CC1)NCCS(=O)(=O)O
- Drug degradation [4]: Metabolite_Notdetected
